Assay results from ChEMBL document CHEMBL1177870, “Multiple toxin production in the cyanobacterium microcystis: isolation of the toxic protease inhibitor cyanopeptolin 1020” (J Nat Prod, 2010).
Calls of active or inactive are those of the source. The calls are words filed in the database; no cut-off is given here.

Columns and labels:
[1] = Inhibition of bovine trypsin; set-up: species or system Bos taurus
Procedure, shortened: (§1)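 Fluorogenic kinetic assay. Protease and inhibitor preincubated at RT for 30 min before substrate was added. Read at ex 355/em 480 nm every 30 s for 1 h. Initial rates were taken by linear regression, and fractional activity was the inhibited rate over the uninhibited blank rate.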

Prothrombin [2] = target: T1, Prothrombin (Homo sapiens, UniProt P00734); assay: Inhibition of thrombin; procedure, shortened: as §1
[3] = Inhibition of chymotrypsin; procedure, shortened: as §1
[4] = Inhibition of human kallikrein; procedure, shortened: as §1
[5] = target: T2, Tissue-type plasminogen activator (Homo sapiens, UniProt P00750); assay: Inhibition of human tissue plasminogen activator; procedure, shortened: as §1
Target sequence in this assay (P00750 whole entry): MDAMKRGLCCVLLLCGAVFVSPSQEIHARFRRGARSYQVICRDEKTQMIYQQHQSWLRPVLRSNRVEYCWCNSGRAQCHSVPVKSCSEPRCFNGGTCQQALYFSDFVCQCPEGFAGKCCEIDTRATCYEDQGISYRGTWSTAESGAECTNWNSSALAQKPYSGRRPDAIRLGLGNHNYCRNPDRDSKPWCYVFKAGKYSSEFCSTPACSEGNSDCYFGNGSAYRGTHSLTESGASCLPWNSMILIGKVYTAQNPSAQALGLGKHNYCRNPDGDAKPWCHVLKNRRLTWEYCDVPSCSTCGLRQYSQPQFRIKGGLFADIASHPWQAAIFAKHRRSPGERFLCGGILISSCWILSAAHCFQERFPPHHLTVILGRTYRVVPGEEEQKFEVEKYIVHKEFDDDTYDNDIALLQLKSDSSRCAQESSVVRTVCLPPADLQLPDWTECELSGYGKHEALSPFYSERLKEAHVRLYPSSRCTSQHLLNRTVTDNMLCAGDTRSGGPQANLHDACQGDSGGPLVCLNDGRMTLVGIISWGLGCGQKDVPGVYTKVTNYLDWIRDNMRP

Plasminogen = Plasminogen (Homo sapiens, UniProt P00747); assay: Inhibition of plasmin; procedure, shortened: as §1
Prothrombin [6] = target: T1, Prothrombin; assay: Inhibition of thrombin at < 2.5 uM; procedure, shortened: as §1
[7] = Toxicity in Thamnocephalus platyurus after 24 hrs by acute toxicity assay; type: organism-based; details: in vivo
Procedure, shortened: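 Thamnocephalus platyurus instar II–III larvae hatched from cysts were exposed in multiwell plates for 24 h to six concentrations from 0.1 to 100 µM of highly purified compound, with 20–30 animals per concentration. LC50 was obtained by nonlinear regression.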

Coagulation factor XI = Coagulation factor XI (Homo sapiens, UniProt P03951); assay: Inhibition of factor 11a; procedure, shortened: as §1
[8] = Inhibition of trypsin; procedure, shortened: as §1
[9] = target: T3, Urokinase-type plasminogen activator (Homo sapiens, UniProt P00749); assay: Inhibition of human LMW urokinase at < 2.5 uM; procedure, shortened: as §1
[10] = target: T3, Urokinase-type plasminogen activator; assay: Inhibition of human LMW urokinase; procedure, shortened: as §1
[11] = target: T2, Tissue-type plasminogen activator; assay: Inhibition of human tissue plasminogen activator at < 2.5 uM; procedure, shortened: as §1
Target sequence in this assay (P00750 36-562 limits assumed): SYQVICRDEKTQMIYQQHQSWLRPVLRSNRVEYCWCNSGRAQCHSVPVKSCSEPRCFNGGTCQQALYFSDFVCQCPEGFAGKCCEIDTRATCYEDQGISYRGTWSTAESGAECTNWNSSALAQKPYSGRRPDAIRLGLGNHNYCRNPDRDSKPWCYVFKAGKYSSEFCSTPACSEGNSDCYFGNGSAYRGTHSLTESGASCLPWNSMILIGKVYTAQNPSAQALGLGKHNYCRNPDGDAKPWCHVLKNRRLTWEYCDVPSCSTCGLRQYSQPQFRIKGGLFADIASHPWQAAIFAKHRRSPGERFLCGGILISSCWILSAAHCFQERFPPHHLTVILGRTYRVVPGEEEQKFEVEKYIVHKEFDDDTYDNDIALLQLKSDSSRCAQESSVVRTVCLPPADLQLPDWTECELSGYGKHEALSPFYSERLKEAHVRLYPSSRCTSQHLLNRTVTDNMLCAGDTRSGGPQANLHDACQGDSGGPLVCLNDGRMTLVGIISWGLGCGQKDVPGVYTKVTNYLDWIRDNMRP

Sequence of Plasminogen (P00747 97-580 limits assumed): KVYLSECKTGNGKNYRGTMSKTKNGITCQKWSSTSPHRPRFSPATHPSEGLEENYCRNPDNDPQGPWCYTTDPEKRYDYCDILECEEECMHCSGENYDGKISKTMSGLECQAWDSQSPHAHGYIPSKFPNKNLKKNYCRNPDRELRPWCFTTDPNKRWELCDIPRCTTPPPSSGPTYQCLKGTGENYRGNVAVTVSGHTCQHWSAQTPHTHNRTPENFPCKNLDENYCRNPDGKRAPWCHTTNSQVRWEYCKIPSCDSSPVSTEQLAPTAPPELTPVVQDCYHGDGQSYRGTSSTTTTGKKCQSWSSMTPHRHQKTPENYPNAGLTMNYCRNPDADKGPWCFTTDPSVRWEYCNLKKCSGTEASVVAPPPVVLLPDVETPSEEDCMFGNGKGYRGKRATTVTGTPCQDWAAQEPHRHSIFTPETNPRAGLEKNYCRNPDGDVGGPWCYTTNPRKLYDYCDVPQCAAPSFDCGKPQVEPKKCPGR
Sequence of Plasminogen (P00747 581-810 limits assumed): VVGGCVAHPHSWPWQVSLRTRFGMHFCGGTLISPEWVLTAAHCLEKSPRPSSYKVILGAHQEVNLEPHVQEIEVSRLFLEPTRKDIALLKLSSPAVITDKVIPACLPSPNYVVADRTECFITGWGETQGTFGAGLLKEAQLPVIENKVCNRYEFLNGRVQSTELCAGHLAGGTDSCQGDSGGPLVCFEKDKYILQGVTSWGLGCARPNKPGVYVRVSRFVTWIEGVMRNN
Sequence of Coagulation factor XI (P03951 19-387 limits assumed): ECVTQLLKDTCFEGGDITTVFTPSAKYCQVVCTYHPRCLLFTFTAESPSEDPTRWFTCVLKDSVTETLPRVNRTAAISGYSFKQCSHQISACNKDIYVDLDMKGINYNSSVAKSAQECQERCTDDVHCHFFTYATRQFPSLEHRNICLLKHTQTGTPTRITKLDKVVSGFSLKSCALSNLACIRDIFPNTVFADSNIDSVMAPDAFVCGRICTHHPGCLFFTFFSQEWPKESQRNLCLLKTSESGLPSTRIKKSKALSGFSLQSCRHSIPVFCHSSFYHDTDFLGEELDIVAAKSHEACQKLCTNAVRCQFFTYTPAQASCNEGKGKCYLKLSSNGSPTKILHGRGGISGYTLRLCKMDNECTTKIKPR
Sequence of Coagulation factor XI (P03951 388-625 limits assumed): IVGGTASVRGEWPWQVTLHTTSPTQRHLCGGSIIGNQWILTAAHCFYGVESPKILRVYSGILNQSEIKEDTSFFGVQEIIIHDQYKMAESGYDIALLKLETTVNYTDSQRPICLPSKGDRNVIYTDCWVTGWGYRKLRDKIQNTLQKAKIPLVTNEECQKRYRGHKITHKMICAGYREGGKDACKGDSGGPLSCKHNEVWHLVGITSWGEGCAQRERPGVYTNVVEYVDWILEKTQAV

Structure (SMILES) | IC50 [1] | IC50 (Prothrombin [2]) | IC50 [3] | IC50 [4] | IC50 [5] | IC50 (Plasminogen) | inhibition (Prothrombin [6]) | LC50 at 24 h [7] | IC50 (Coagulation factor XI) | IC50 [8] | inhibition [9] | IC50 [10] | inhibition [11]
CC(C)C[C@@H](NC(=O)[C@H](O)COS(=O)(=O)O)C(=O)N[C@@H]1C(=O)N[C@@H](CCCNC(=N)N)C(=O)N[C@H]2CC[C@@H](O)N(C2=O)[C@@H](CC(C)C)C(=O)N(C)[C@@H](Cc2ccc(O)cc2)C(=O)N[C@@H](C(C)C)C(=O)O[C@@H]1C | 0.01 µM | – | – | – | – | – | – | – | – | – | – | – | –
CCCCCC(=O)N[C@@H](CCC(=O)O)C(=O)N[C@@H]1C(=O)N[C@@H](CCCNC(=N)N)C(=O)N[C@H]2CC[C@@H](O)N(C2=O)[C@@H](Cc2ccccc2)C(=O)N(C)[C@@H](Cc2ccc(O)cc2)C(=O)N[C@@H](C(C)C)C(=O)O[C@@H]1C [CYANOPEPTOLIN 1020] | – | > 2.5 µM | 1.8 µM | 0.0045 µM | > 2.5 µM | 0.49 µM | inactive | 8.8 µM | 0.0039 µM | 0.00067 µM | inactive | > 605 µM | inactive
